The entries come from a sample that favours hits as a whole.
CHOP UPR activ = activators of apoptotic CHOP UPR arm, primary screen, cell-based, CHO-CHOP luciferase reporter, luminescence, uHTS; actives 0.34% (n = 330,000); UPR activation; percent of tunicamycin response over DMSO baseline; AID 449763, 2010; activation, % at 10 µM;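 active means at 10 µM dose, activation of 40% or more, normalized to positive control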
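Assay system: CHO cells with stable CHOP pathway luciferase reporter; Buffer or medium: F12 plus 10% serum; Times: 16-18 h cell attachment, then 6 h compound exposure, 37 °C; Signal: luciferase luminescence; Read-out basis: percent activation relative to tunicamycin control; Control set: tunicamycin high control, DMSO low control.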
XBP1 UPR activ = activators of adaptive XBP1 UPR arm, primary screen, cell-based, CHO-XBP1 luciferase reporter, luminescence, uHTS. IRE1-XBP1 UPR activation; percent of tunicamycin response, DMSO as zero. activation, % at 20 µM. actives 0.33% (n = 330,000). AID 463104, 2010;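 active means versus positive control, 20 µM dose yields 30% or more activation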
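Material: IRE1-XBP1 luciferase reporter CHO line / Quantity: one thousand reporter cells per well / Buffer or medium: F12 with 10% serum / Compound: 20 µM single concentration, DMSO 1% / Times: 6 h treatment, 37 °C / Detection: Steady-Glo luciferase glow luminescence, 10 min after reagent addition / Benchmarks: tunicamycin high, DMSO low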
FXN GAA850 act = FXN promoter activators, primary screen, cell-based, luciferase luminescence, HEK293 lucGAA850. HEK293 lucGAA850 FXN promoter luciferase reporter, 24 h; percent of 10 µM SAHA response. activation, % at 6 µM. actives 0.56% (n = 360,000). AID 540364, 2011;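 active means activation above the average of all compounds screened plus 3 SD, cutoff fixed separately per campaign, cut at about 7.5% in these data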
CHOP inh = inhibitors of CHOP promoter induction, primary screen, cell-based, unfolded protein response, luciferase reporter; CHO-K1 CHOP-promoter luciferase, tunicamycin-induced, 15-18 h; inhibition, % at 10 µM; actives 3.8% (n = 220,000);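 active means compounds that reduced the stress-induced luciferase reporter signal by more than about 70% of percent inhibition, limit read from the data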
GAA30 FXN cntr = GAA30 FXN promoter activators, confirmation, counter-screen for GAA850 frataxin promoter activator project, cell-based, luminescence, HEK293, lucGAA30, triplicate. AID 588350, 2011. HEK293 lucGAA30 FXN promoter luciferase, 24 h; DMSO = 0%, 5 µM ipriflavone = 100%. activation, % at 6 µM. shares compounds with FXN GAA850 act. actives 66% (n = 1,900);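 active means mean activation above the mean of solvent-only control wells plus 3 SD, cut at about 22% in these data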;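 further: counterscreen of GAA850 promoter hits where activity marks nonselective or luminescence artifacts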
FXN GAA850 conf = FXN GAA850 promoter activators in reporter cells, confirmation, cell-based, luminescence, HEK293 lucGAA850, triplicate | actives 86% (n = 1,900) | activation, % at 6 µM | shares compounds with FXN GAA850 act | HEK293 lucGAA850 FXN promoter luciferase reporter, 24 h; 100% = activation by SAHA;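 active means mean activation above a set limit taken from the primary screen, cut at about 8% in these data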
Hits are given with their value; n = inactive; x = no result shown; ! = not confirmed by another sample.

SMILES	CHOP UPR activ	XBP1 UPR activ	FXN GAA850 act	CHOP inh	GAA30 FXN cntr	FXN GAA850 conf
CC(C)(C)n1nnnc1C(c1cccnc1)N(Cc1ccccc1)Cc1ccco1 (configuration not stated)	n	n	7.9	n	n	9.0
Clc1ccccc1CSc1ncn(-c2ccccc2)n1	n	n	8.4	n	104.4	35.3
O=C(O)c1ccc(N/N=C/c2ccnc3ccccc23)cc1	n	n	9.3	n	93.0	31.8
Cc1ccnc(NC(=O)CCCOc2cc(=O)n(C)c3ccccc23)c1	n	n	8.8!	x	68	61
CC(C)CN(C(=O)C(c1ccccc1)c1ccccc1)c1c(N)n(CC(C)C)c(=O)[nH]c1=O	n	n	7.9	n	n	n
CN(C)/C=C/C(=O)c1ccc(Oc2ccccc2)cc1	n	n	7.8	n	103.0	33.3
COCc1cc(C)nc2sc(C(=O)Nc3cccc(OC)c3)c(N)c12	n	n	7.7	x	114.7	38.0
CN1CCN(c2ccc(-c3cccc4nccn34)cn2)CC1	x	x	n	x	x	x
Nc1ccc(N=Nc2ccccc2)c2cccnc12	n	n	n	x	x	x
O=C(CSCC(=O)Nc1ccc2ccccc2c1)NCc1ccccc1	n	n	n	n	x	x
c1ccc(Cn2cnc3ccccc32)cc1	n	n	10.9	n	119.8	44.0
O=C(c1ccccc1)c1cc2cc(Cl)ccc2[nH]1	n	n	8.3	x	87	35
CCCn1c(SCc2ccc(Cl)cc2)nc2c1c(=O)[nH]c(=O)n2C	n	n	9.3	81.8	n	14.7
O=C(CCCCCCC(=O)Nc1ccccc1)NO	n	n	88	x	61	97
CCCN(CC(=O)Nc1cccc(S(N)(=O)=O)c1)CC(=O)Nc1ccc(F)c(F)c1F	n	n	n	n	x	x
COc1ccc(-c2[nH]c3ccccc3c2SCCNC(=O)c2ccccc2)cc1	n	n	22	n	n	n
C=C(C)[C@@H]1C2=CC(C(=O)OC)=C(C[C@H](C(=C)C)[C@H]3O[C@H]3C3=C[C@H]1OC3=O)O2	x	x	15	x	n	n
COc1ccc(Cn2c(-c3ccccc3)nc3c(c(=O)c4ccccc4n3C)c2=O)cc1	n	n	n	n	x	x
CCNC(=O)C1CCCN(C(=O)c2ccc(N(C)C)cc2)CC1 (configuration not stated)	x	x	n	x	x	x
CC(C)C[C@@]12C(=O)N(c3cccc(Br)c3)C(=O)N1[C@H](c1ccc(F)cc1)[C@@H]1C(=O)N(C3CCCCC3)C(=O)[C@@H]12	n	n	11	x	n	10.0
NC(=O)C1CC(=O)N(c2ccc(OCc3ccc(Cl)cc3)cc2)C1 (configuration not stated)	n	n	8.3	n	74	25
CCN(CC)C(=O)C1=C(C)N(CCCOC)C(=O)C(CC(=O)NCCc2ccccn2)C1 (configuration not stated)	x	x	n	x	x	x
CN(C)S(=O)(=O)c1ccc(N2CCCC2)c(C(=O)NC(c2ccccc2)c2ccccc2)c1	n	n	n	n	x	x
c1ccc(NN=C(c2ccccc2)c2cccs2)cc1	x	x	n	x	x	x
Cn1c(=O)oc2cc(S(=O)(=O)N3CCC(C(=O)NCc4ccc(F)cc4)CC3)ccc21	n	n	11.4	n	n	n
SMILES	CHOP UPR activ	XBP1 UPR activ	FXN GAA850 act	CHOP inh	GAA30 FXN cntr	FXN GAA850 conf
COc1ccccc1-c1csc(C(C)(O)c2ccccc2)n1 (configuration not stated)	x	x	n	x	x	x
CCOc1ccc(-c2nc(CSCC(=O)NC3CC3)c(C)o2)cc1	n	n	n	x	x	x
CCOc1cc(/C=C2\C(=O)ON=C2c2ccccc2)ccc1OC	n	n	n	x	x	x
Fc1cccc(Cn2ccc(-c3ccc4c(c3)OCO4)n2)c1	n	n	9.4	n	84	25
CCOC(=O)CCc1c(C)nc(SCCN2CCCC2)c(C#N)c1C	n	n	n	n	x	x
Cc1cccc(N2CCN(C(=O)NC3CCCCC3)CC2)c1C	n	n	n	x	x	x
